# In paper PMC4339026 (Biopolymers, 2014):
# Entries after “also recorded” stand apart in the source; their conditions may differ. Where two headings read alike, the source gives them in different places.
# How the values were obtained:
# meprin β [1] = target: T1, meprin β (Homo sapiens, UniProt Q16820); experiment: Meprin β LOPAC pilot screen; format: biochemical; settings: 18 μM; for meprin β LOPAC pilot screen outcome: hit cutoff 25% inhibition
# T1 sequence (Q16820 62-614 limits assumed): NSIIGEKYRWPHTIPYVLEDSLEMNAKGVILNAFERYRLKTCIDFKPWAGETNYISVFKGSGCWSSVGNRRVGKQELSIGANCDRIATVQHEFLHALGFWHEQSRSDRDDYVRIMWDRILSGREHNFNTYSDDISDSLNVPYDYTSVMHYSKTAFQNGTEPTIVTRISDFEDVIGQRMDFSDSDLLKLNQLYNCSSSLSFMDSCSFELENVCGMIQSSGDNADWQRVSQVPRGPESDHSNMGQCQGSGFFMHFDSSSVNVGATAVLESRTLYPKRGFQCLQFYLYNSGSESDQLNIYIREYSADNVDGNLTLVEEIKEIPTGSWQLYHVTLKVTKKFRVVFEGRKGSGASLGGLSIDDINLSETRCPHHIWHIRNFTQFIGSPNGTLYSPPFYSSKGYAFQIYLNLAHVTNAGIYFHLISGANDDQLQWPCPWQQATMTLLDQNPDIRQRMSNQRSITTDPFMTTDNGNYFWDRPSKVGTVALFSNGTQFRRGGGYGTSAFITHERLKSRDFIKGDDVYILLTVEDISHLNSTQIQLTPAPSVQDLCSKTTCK
# meprin α [2] = target: T2, meprin α (Homo sapiens, UniProt Q16819); experiment: Meprin α LOPAC pilot screen; format: biochemical; settings: 18 μM, hit cutoff 25% inhibition
# T2 sequence (Q16819 66-653 limits assumed): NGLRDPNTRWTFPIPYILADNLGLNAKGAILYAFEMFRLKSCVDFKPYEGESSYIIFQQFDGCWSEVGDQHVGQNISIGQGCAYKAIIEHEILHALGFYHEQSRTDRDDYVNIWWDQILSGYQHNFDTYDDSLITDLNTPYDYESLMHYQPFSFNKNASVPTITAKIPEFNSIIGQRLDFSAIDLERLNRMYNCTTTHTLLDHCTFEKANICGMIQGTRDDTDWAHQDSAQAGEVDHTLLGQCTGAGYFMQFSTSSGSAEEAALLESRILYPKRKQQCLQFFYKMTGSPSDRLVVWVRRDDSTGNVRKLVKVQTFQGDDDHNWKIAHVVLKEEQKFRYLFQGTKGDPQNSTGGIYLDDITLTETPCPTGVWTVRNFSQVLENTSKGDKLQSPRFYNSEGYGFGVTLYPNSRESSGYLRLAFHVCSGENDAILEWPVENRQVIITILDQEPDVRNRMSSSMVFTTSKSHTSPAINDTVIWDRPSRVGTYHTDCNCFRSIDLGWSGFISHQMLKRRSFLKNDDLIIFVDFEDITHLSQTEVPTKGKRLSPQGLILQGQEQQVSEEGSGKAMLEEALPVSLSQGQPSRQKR
# Method in brief: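 Single-point FRET screen of 1,280 library compounds at 18 μM nominal final concentration, on four plates. Trypsin-activated recombinant human meprin α (2x solution 2.6 nM, Hepes/Brij-35 pH 7.5) was pre-incubated 30 min at RT with test compound added by pin tool. 2x (MCA)-YVADAPK-(K-ε-DNP) at 20 μM was then added for 1 h at RT. Read at ex 324/em 393 nm.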
# meprin β [3] = target: T1, meprin β; experiment: Meprin β inhibition kinetics / enzyme kinetics; format: biochemical
# Method in brief: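 Trypsin-activated meprin β at 1 nM was run with (MCA)-EDEDED-(K-ε-DNP) 0.5–25 μM plus varying inhibitor concentrations in 50 mM Hepes, 0.01% Brij-35, pH 7.5, at 25 °C. Fluorescence was read at ex 324/em 393 nm. Rates came from the linear portion of the progress curves. Ki and Ki′ came from nonlinear regression with a mixed-inhibition model. Mechanism came from the alpha parameter and was checked with Lineweaver-Burk plots.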
# ADAM17 = ADAM17 (Homo sapiens, UniProt P78536); experiment: Selectivity testing against zinc metalloproteases: ADAM17; format: biochemical; settings: read-out: IC50 ADAM17; n = 3 Mean ± SD
# Sequence of ADAM17 (P78536 215-824, species assumed): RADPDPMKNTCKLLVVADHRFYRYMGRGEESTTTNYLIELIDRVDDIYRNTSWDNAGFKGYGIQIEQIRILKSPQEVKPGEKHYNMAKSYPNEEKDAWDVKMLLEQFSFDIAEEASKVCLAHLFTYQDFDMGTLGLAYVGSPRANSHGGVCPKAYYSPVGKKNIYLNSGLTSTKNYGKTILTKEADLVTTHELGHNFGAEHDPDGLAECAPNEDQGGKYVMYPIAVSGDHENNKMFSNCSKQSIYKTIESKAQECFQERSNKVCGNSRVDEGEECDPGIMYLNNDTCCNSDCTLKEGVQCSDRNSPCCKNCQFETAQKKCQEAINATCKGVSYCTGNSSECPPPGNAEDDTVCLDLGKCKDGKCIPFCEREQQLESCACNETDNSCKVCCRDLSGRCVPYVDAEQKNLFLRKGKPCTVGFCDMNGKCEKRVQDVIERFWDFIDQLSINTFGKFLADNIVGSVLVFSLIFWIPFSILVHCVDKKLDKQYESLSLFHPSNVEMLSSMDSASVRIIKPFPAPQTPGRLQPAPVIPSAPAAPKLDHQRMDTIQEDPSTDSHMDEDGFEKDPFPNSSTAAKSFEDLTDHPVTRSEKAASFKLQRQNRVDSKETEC
# MMP-2 = target: T3, MMP-2 (Homo sapiens, UniProt P08253); experiment: Selectivity testing against zinc metalloproteases: MMP-2; format: biochemical; settings: read-out: IC50 MMP-2; n = 3 Mean ± SD
# T3 sequence (P08253 110-660): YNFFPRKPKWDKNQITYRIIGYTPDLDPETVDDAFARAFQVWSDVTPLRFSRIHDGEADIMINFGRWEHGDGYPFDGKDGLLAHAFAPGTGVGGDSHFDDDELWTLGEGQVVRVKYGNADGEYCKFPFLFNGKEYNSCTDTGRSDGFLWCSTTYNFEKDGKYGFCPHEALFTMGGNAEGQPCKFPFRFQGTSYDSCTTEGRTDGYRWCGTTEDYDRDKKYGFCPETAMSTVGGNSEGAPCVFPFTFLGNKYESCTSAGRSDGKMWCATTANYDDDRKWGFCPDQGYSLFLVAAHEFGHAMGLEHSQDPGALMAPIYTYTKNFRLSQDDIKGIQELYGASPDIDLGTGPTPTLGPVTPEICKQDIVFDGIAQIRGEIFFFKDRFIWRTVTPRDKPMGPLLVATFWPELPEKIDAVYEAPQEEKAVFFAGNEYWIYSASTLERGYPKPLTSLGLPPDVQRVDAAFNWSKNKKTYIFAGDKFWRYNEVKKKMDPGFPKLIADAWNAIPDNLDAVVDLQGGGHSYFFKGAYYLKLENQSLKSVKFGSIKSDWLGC
# MMP-13 = MMP-13 (Homo sapiens, UniProt P45452); experiment: Selectivity testing against zinc metalloproteases: MMP-13; format: biochemical; settings: read-out: IC50 MMP-13; n = 3 Mean ± SD
# meprin β [4] = target: T1, meprin β; experiment: Meprin β HTS FRET assay, dose response; format: biochemical
# Method in brief: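 Trypsin-activated meprin β (trypsin removed on immobilized ovomucoid) in 50 mM Hepes, 0.01% Brij-35, pH 7.5, added as 2x (0.15 nM) solution. Pin-transferred inhibitor was preincubated 30 min at RT. 2x (20 μM) (MCA)-EDEDED-(K-ε-DNP) was then added, run 1 h at RT, and read at ex 324/em 393 nm. A 3-fold dilution series was run in quadruplicate, and % inhibition was fitted with a 4-parameter equation. DMSO final was 0.1% or 1.0%.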
# ADAM10 = target: T4, ADAM10 (Homo sapiens, UniProt O14672); experiment: Selectivity testing against zinc metalloproteases: ADAM10; format: biochemical; settings: read-out: IC50 ADAM10; n = 3 Mean ± SD
# T4 sequence (O14672 214-748): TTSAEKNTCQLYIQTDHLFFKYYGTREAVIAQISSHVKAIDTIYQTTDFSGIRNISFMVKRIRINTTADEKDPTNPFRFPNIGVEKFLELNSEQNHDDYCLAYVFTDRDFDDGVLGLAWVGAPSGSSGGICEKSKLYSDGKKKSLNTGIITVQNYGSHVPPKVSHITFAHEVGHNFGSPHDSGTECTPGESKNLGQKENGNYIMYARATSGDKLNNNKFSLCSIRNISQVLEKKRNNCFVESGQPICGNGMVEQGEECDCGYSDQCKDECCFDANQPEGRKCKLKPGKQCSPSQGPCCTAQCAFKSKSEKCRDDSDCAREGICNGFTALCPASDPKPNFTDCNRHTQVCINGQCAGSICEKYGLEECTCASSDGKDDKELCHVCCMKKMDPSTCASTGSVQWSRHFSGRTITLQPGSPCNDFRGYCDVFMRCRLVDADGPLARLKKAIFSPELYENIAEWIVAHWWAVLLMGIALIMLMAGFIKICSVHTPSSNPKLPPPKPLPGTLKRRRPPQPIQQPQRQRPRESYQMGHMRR
# MMP-9 = MMP-9 (Homo sapiens, UniProt P14780); experiment: Selectivity testing against zinc metalloproteases: MMP-9; format: biochemical; settings: read-out: IC50 MMP-9; n = 3 Mean ± SD
# Sequence of MMP-9 (P14780 94-707, species assumed): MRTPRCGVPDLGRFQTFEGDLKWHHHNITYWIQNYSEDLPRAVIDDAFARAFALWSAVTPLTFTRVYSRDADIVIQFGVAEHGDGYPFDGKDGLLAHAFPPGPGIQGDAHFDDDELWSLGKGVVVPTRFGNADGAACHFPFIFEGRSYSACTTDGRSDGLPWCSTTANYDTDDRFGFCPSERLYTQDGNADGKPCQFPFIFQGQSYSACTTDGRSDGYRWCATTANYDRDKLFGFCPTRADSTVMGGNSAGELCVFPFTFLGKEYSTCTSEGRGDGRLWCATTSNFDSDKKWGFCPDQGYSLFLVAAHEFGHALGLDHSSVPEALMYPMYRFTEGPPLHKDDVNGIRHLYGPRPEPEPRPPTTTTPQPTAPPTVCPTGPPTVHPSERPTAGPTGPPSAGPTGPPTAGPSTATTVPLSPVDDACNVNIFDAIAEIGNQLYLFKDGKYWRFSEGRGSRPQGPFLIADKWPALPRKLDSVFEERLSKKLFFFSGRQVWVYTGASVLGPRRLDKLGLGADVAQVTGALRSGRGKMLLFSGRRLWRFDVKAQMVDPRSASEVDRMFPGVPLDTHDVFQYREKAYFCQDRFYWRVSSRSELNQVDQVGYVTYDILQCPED
# MMP-14 = MMP-14 (Homo sapiens, UniProt P50281); experiment: Selectivity testing against zinc metalloproteases: MMP-14; format: biochemical; settings: read-out: IC50 MMP-14; n = 3 Mean ± SD
# MMP-8 = MMP-8 (Homo sapiens, UniProt P22894); experiment: Selectivity testing against zinc metalloproteases: MMP-8; format: biochemical; settings: read-out: IC50 MMP-8; n = 3 Mean ± SD
# Sequence of MMP-8 (P22894 101-467, species assumed): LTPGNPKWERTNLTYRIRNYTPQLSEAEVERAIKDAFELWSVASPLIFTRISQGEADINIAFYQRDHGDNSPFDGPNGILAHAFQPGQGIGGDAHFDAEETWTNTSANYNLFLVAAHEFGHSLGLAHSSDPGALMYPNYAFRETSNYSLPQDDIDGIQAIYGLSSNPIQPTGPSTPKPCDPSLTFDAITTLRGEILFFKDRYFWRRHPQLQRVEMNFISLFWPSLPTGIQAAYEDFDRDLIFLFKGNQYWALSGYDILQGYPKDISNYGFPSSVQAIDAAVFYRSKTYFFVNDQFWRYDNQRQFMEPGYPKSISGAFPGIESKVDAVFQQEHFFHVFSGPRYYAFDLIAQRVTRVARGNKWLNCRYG
# meprin α [5] = target: T2, meprin α; experiment: Meprin α HTS FRET assay, dose response; format: biochemical
# Method in brief: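 Recombinant human Strep-tagged meprin α was expressed in baculovirus-infected BTI-TN-5B1-4 cells, trypsin-activated, then freed of trypsin. It was used as a 2x solution at 2.6 nM in 50 mM Hepes, 0.01% Brij-35, pH 7.5. Test compound was pre-incubated 30 min at RT, then 2x (MCA)-YVADAPK-(K-ε-DNP) at 20 μM was added for 1 h at RT. Read at ex 324/em 393 nm. 3-fold dilutions in quadruplicate; 4-parameter fit; 0.1% or 1.0% DMSO.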
# meprin α [6] = settings: cited from earlier work
# meprin β [7] = settings: read-out: Ki meprin β; cited from earlier work
smiles,measurement,setting,value
"O.c1cnc2c(c1)ccc1cccnc12 [1,10-phenanthroline monohydrate]",meprin β LOPAC pilot screen outcome,meprin β [1],inactive
same,meprin α LOPAC pilot screen outcome,meprin α [2],inactive
"c1ccc(-c2ccccn2)nc1 [2,2′-bipyridyl]",meprin β LOPAC pilot screen outcome,meprin β [1],inactive
same,meprin α LOPAC pilot screen outcome,meprin α [2],inactive
CC(=O)c1ccc(S(=O)(=O)NC(=O)NC2CCCCC2)cc1 [Acetohexamide],meprin α LOPAC pilot screen outcome,meprin α [2],selective hits
"N.N.O=C([O-])C1(C(=O)[O-])CCC1.[Pt+2] [Carboplatin, carboplatin]",% inhibition meprin β in pilot screen,meprin β [1],negative inhibition values
same,meprin β LOPAC pilot screen outcome,meprin β [1],selective hits
CCN(CC)CCNC(=O)c1ccc(NC(C)=O)cc1.Cl [N-Acetylprocainamide hydrochloride],meprin α LOPAC pilot screen outcome,meprin α [2],selective hits
"Cc1nc(N=Nc2cc(S(=O)(=O)[O-])c3cc([N+](=O)[O-])cc(S(=O)(=O)[O-])c3c2)c(COP(=O)([O-])[O-])c(C=O)c1O.[Na+].[Na+].[Na+].[Na+] [PPNDS, Pyridoxal-5′-phosphate-6-(2′-naphthylazo-6′-nitro-4′,8′-disulfonate) tetrasodium]","Ki lower than IC50, fold",meprin β [3]; meprin β Ki versus HTS IC50,10 fold
same,α = Ki/Ki′,"meprin β [3]; mixed-model inhibition, non-linear regression",36 ± 27
same,mechanism of inhibition of meprin β,meprin β [3]; non-linear regression and Lineweaver-Burke plots,pure competitive inhibition modality; also recorded: pure competitive inhibition mechanism
same,Ki,"meprin β [3]; read-out: Ki meprin β, substrate (MCA)-EDEDED-(K-ε-DNP), mixed inhibition model",8 ± 2.4 nM
same,IC50,ADAM17,91 ± 7.1 µM
same,meprin β LOPAC pilot screen outcome,meprin β [1],selective hits
same,IC50,MMP-2,31 ± 2 µM
same,IC50,MMP-13,69 ± 4.3 µM
same,potency differential meprin β versus meprin α,meprin β [4]; ratio of IC50 values,~1000 fold
same,selectivity ratio meprin β versus MMP-8,meprin β [4]; ratio of IC50 values,approximately 12 fold
same,IC50,"meprin β [4]; read-out: IC50 Meprin β, selectivity testing, n = 3 Mean ± SD",0.08 ± 0.005 µM
same,IC50,ADAM10,19 ± 1.1 µM
same,IC50,MMP-9,40 ± 2.5 µM
same,IC50,MMP-14,73 ± 7 µM
same,IC50,MMP-8,1000 ± 100 nM
same,IC50,"meprin α [5]; read-out: IC50 Meprin α, selectivity testing, n = 3 Mean ± SD",67000 ± 4500 nM
CCCCC[C@H](CC(=O)NO)C(=O)N[C@H](C(=O)N1CCC[C@H]1CO)C(C)C [actinonin],fold more potent inhibition of meprin α than meprin β,meprin α [6]; ratio of Ki values,100 fold
same,Ki,meprin α [6]; read-out: Ki meprin α,20 nM
same,meprin α LOPAC pilot screen outcome,meprin α [2],meprin α selective
same,meprin α LOPAC pilot screen outcome,meprin α [2]; listed as Actinonin,selective hits
same,IC50,"meprin β [4]; IC50 meprin β, 0.1% DMSO",5.2 ± 0.1 µM
same,IC50,"meprin β [4]; IC50 meprin β, 1.0% DMSO",4.5 ± 0.1 µM
same,Ki,meprin β [7],2 µM
same,IC50,"meprin α [5]; IC50 meprin α, 0.1% DMSO",1.5 ± 0.07 nM
same,IC50,"meprin α [5]; IC50 meprin α, 1.0% DMSO",2.5 ± 0.1 nM
CNC(=O)[C@H](Cc1ccccc1)NC(=O)[C@H](CC(C)C)[C@H](CSc1cccs1)C(=O)NO [batimastat],Ki,meprin β [7],18 ± 2.2 µM
"O=C(O)[C@@H]1C[C@H](C(=O)O)N1 [cis-Azetidine-2,4-dicarboxylic acid]",meprin α LOPAC pilot screen outcome,meprin α [2],selective hits
O=P(O)(O)C(Cl)(Cl)P(=O)(O)O [clodronic acid],meprin β LOPAC pilot screen outcome,meprin β [1],inactive
same,meprin α LOPAC pilot screen outcome,meprin α [2],inactive
CC(C)C[C@H](NC(=O)[C@H](O)[C@H](N)Cc1ccccc1)C(=O)O.Cl [epibestatin HCl],meprin β LOPAC pilot screen outcome,meprin β [1],inactive
same,meprin α LOPAC pilot screen outcome,meprin α [2],inactive
CNC(=O)[C@H](Cc1c[nH]c2ccccc12)NC(=O)[C@@H](CC(=O)NO)CC(C)C [galardin],Ki,meprin β [7],8.9 ± 0.71 µM
